For 49 compounds, IC50, inhibition and Ki results are on record in ChEMBL document CHEMBL1770135, “Acylideneoxoindoles: a new class of reversible inhibitors of human transglutaminase 2” (Bioorg Med Chem Lett, 2011).

Test [1] has as its target T1, Protein-glutamine gamma-glutamyltransferase (Homo sapiens, UniProt P21980).
T1 sequence (P21980 whole entry): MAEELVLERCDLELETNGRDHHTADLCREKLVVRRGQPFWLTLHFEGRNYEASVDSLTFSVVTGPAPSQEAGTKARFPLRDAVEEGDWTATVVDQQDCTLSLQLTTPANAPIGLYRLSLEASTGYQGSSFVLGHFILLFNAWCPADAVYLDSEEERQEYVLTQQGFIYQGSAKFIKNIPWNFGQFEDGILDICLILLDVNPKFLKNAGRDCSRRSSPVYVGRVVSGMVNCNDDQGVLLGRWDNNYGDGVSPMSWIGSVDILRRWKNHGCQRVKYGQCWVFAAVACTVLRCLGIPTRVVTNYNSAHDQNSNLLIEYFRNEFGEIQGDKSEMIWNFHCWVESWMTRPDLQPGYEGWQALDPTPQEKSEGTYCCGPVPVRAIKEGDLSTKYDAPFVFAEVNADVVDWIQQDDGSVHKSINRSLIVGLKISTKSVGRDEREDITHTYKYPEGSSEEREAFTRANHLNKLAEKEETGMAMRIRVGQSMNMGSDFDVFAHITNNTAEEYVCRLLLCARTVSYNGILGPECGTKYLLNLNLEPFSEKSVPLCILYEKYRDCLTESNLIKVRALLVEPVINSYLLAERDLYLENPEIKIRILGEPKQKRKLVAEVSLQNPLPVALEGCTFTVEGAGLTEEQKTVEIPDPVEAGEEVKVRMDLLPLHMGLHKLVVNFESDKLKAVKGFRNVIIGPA
Kind of test: Inhibition of human transglutaminase 2 using Cbz-Gln-Gly as a substrate by GDH-coupled assay. In a few lines:
(§1)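 Glutamate dehydrogenase-coupled deamidation assay with human TG2 at 0.5 µM and Cbz-Gln-Gly as acyl donor substrate. […] Ki values were derived from kinetic analysis in a mixed inhibition model, with α taken as the Ki'/Ki ratio. Errors were typically under 10%.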

Test [2] concerns the target T1, Protein-glutamine gamma-glutamyltransferase. Kind of test: Inhibition of human transglutaminase 2 using ZGBC as a substrate after 30 to 60 mins by fluorometric assay. In short, it runs like this: (§2)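 Direct fluorometric assay following TG2-catalysed release of 7-hydroxycoumarin from an ester substrate, with human TG2 at 15 nM. […] Ki and α were derived from a mixed inhibition model, with α as the Ki'/Ki ratio.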

The target in test [3] is T2, Protein-glutamine gamma-glutamyltransferase (Homo sapiens) (UniProt P21980).
T2 sequence (whole entry): T1 sequence (P21980 whole entry)
The experiment in a line: Partial inhibition of human transglutaminase 2 using ZGBC as a substrate after 30 to 60 mins by fluorometric assay. Set-up: concentration or dose not given beside the values. In a few lines: as §2

In test [4] the target is T2, Protein-glutamine gamma-glutamyltransferase (Homo sapiens). The experiment in a line: Partial inhibition of human transglutaminase 2 using Cbz-Gln-Gly as a substrate by GDH-coupled assay. The conditions noted are these: concentration not given here. In a few lines: as §1
Test [5] shares this target. Particulars: 2 to 8 uM.

Activity calls are given as the source filed them. No cut-off for these calls is given here.

As to `O=C(/C=C1/C(=O)N(CCCc2ccccc2)c2cccc(Cl)c21)c1cccnc1`, the IC50 (in general, the concentration at which inhibition is half-maximal) was found to be 1300 nM in test [1] and 1000 nM in test [2].
Take `COc1ccncc1C(=O)/C=C1/C(=O)Nc2cccc(Cl)c21`: the IC50 in test [1] stood at 1400 nM; in test [2], 950 nM. In addition, in test [3], the inhibition – broadly, the relative decrease from the control value, in per cent – was 50%.
For `Cc1cc(C)c(CN2C(=O)C(=O)c3ccccc32)cc1CN1C(=O)C(=O)c2ccccc21`, in test [1], the IC50 worked out at 40000 nM and the Ki – broadly, a measure of affinity in units of concentration, obtained from inhibition or displacement – is 11000 nM.
In test [1], `CN1C(=O)/C(=C/C(=O)c2cccnc2)c2c(Cl)cccc21` displayed an IC50 of 4000 nM and a Ki of 4000 nM. In test [2], this compound had an IC50 of 11000 nM.
Take `O=C1Nc2ccc([N+](=O)[O-])cc2/C1=C\C(=O)c1cccnc1`: the results for the IC50 in test [1] and in test [2] were 7900 nM and 1700 nM, respectively.
In the case of `O=C1Nc2cc(Br)ccc2/C1=C\C(=O)c1cccnc1`, the half-maximal inhibitory concentration (IC50) in test [1] was 1500 nM; in test [2], 360 nM. Moreover, the inhibition in test [4] was determined as 35%; in test [3], 65%.
Consider `O=C1Nc2c(Br)cccc2/C1=C\C(=O)c1cccnc1`, for which the values for the IC50 in test [1] and in test [2] were 2900 nM and 3200 nM, respectively.
Consider `O=C(/C=C1/C(=O)N(Cc2ccccc2)c2cccc(Cl)c21)c1cccnc1`, for which the IC50 in test [1] stood at 1500 nM; in test [2], 360 nM. The Ki in test [1] was 410 nM; in test [2], 1000 nM.
In the case of `O=C1Nc2c(Cl)cccc2/C1=C\C(=O)c1cccnc1`, the IC50 in test [1] worked out at 7300 nM; in test [2] it was 1600 nM. The compound also came in with an inhibition in test [3] of 70%.
Consider `CC(=O)/C=C1/C(=O)Nc2ccccc21`, for which the IC50 in test [1] is 11000 nM; in test [2], 19000 nM. In test [1], this compound displayed an inhibition constant (Ki) of 10000 nM.
In the case of `CC(C)CN1C(=O)/C(=C/C(=O)c2cccnc2)c2c(Cl)cccc21`, the IC50 in test [1] came to 1000 nM; in test [2], 4100 nM.
In the same order, the values of `O=C1Nc2cccc(Cl)c2/C1=C\C(=O)c1cccc(Cl)c1` are 700 nM and 2800 nM.
Turning to `Nc1cccc(C(=O)/C=C2/C(=O)Nc3cccc(Cl)c32)c1`, the IC50 in test [1] turned out to be 1400 nM; in test [2], 1800 nM.
For `O=C1Nc2cccc(Cl)c2/C1=C\C(=O)c1cccnc1`, in test [1], the IC50 amounted to 900 nM and the Ki was 1300 nM. Besides, the IC50 in test [2] was 1700 nM.
Take `COc1cccc(C(=O)/C=C2/C(=O)Nc3cccc(Cl)c32)c1`: the figures for the IC50 in test [1] and in test [2] were 1000 nM and 1100 nM, respectively.
Turning to `Nc1ccc(C(=O)/C=C2/C(=O)Nc3cccc(Cl)c32)cc1`, the figures for the IC50 in test [1] and in test [2] were 1100 nM and 3000 nM, respectively. This compound also showed an inhibition in test [3] of 65%.
`CC(=O)/C=C1/C(=O)Nc2cc(OC(F)(F)F)ccc21`: the concentration for half-maximal inhibition (IC50) was found to be 3600 nM in test [1] and 2600 nM in test [2].
In test [1], `O=C1Nc2cc(Cl)ccc2/C1=C\C(=O)c1cccnc1` came in with a half-inhibitory concentration (IC50) of 2100 nM and a Ki of 5300 nM. The compound also showed an inhibition in test [4] of 70%. In test [2], this compound gave an IC50 of 20000 nM. In test [5], the inhibition result was “Active”.
For `CC(=O)/C=C1/C(=O)Nc2c(Cl)cccc21`, the IC50 in test [1] is 4700 nM; in test [2], 3900 nM.
The matching figures for `COC(=O)c1cccc(CN2C(=O)/C(=C/C(=O)c3cccnc3)c3c(Cl)cccc32)c1`: 1100 nM and 5600 nM.
Regarding `O=C1Nc2cccc(Cl)c2/C1=C\C(=O)c1ccccn1`, the IC50 in test [1] is 1100 nM; in test [2], 890 nM.
In the same order, the values of `O=C1Nc2cccc(Cl)c2/C1=C\C(=O)c1cncc(Br)c1` are 1400 nM and 970 nM.
For `CC(=O)/C=C1/C(=O)Nc2cccc(Cl)c21`, in test [1], the IC50 was determined as 1500 nM and the affinity, expressed as Ki, was 700 nM.
Consider `Cc1cc(CN2C(=O)C(=O)c3ccccc32)c(C)cc1CN1C(=O)C(=O)c2ccccc21`, for which the IC50 in test [1] was greater than 250000 nM.
Turning to `O=C1Nc2cccc(Cl)c2/C1=C\C(=O)c1ccncc1`, the results for the IC50 in test [1] and in test [2] were 1200 nM and 1000 nM, respectively.
The matching figures for `COc1ccc(C(=O)/C=C2/C(=O)Nc3cccc(Cl)c32)cc1`: 1100 nM and 1300 nM.
For the compound `O=C1Nc2ccc(Cc3ccc4c(c3)C(=O)C(=O)N4)cc2C1=O`, in test [1], the IC50 was determined as 30000 nM and the affinity corresponds to a Ki of 15000 nM.
Take `O=C1Nc2cccc(Br)c2/C1=C\C(=O)c1cccnc1`: the IC50 in test [1] amounted to 900 nM; in test [2], 1000 nM. Besides, the Ki in test [1] stood at 400 nM; in test [2] it was 250 nM.
In test [1], `CC(=O)/C=C1/C(=O)Nc2ccc(Cl)cc21` gave a 50% inhibitory concentration (IC50) of 4300 nM and a Ki of 900 nM. It took 3700 nM to reach half-maximal inhibition in test [2] (IC50).
`COC(=O)c1ccc(CN2C(=O)/C(=C/C(=O)c3cccnc3)c3c(Cl)cccc32)cc1`: the IC50 in test [1] turned out to be 1200 nM; in test [2] it was 660 nM.
`O=C1Nc2ccc(Oc3ccc4c(c3)C(=O)C(=O)N4)cc2C1=O`: in test [1], the IC50 is 25000 nM and the affinity, expressed as Ki, was 3000 nM.
As to `O=C(/C=C1/C(=O)N(c2ccccc2)c2cccc(Cl)c21)c1cccnc1`, the IC50 in test [1] was 800 nM; in test [2] it was 570 nM.
In test [1], `O=C1Nc2cccc(Cl)c2/C1=C\C(=O)c1ccccc1` displayed an IC50 of 2800 nM and a Ki of 3300 nM. In test [2], this compound displayed an IC50 of 20000 nM.
For `O=C(/C=C1/C(=O)N(CC2CCCCC2)c2cccc(Cl)c21)c1cccnc1`, the IC50 in test [1] turned out to be 2100 nM; in test [2], 6700 nM.
The matching figures for `Cc1ccc2c(c1)/C(=C\C(=O)c1cccnc1)C(=O)N2`: 6300 nM and 4500 nM.
In turn, `O=C1Nc2ccccc2C1=O` [ISATIN] had an IC50 in test [1] greater than 250000 nM.
`O=C1Nc2ccccc2/C1=C1/Nc2ccccc2C1=O` [INDIRUBIN] had an IC50 in test [1] greater than 100000 nM.
On to `COc1ccccc1C(=O)/C=C1/C(=O)Nc2cccc(Cl)c21`, for which the values for the IC50 in test [1] and in test [2] were 900 nM and 740 nM, respectively.
For `O=C1Nc2ccc(Br)cc2/C1=C\C(=O)c1cccnc1`, in test [1], it took 4800 nM to reach half-maximal inhibition (IC50) and the affinity corresponds to a Ki of 3000 nM. Further, in test [2], the midpoint of inhibition, the IC50, lay at 560 nM and the Ki amounted to 680 nM.
In test [1], `O=C1Nc2ccccc2/C1=C\C(=O)c1cccnc1` gave an IC50 of 22000 nM and a Ki of 12000 nM. The IC50 in test [2] was 8500 nM.
For `O=C1Nc2ccccc2/C1=C1\C(=O)Nc2ccccc21` [ISOINDIGO], in test [1], the midpoint of inhibition, the IC50, lay at 8000 nM and the Ki stood at 41000 nM.
`CC(=O)/C=C1/C(=O)Nc2cc(F)ccc21`: in test [1], the IC50 came to 11000 nM and the affinity corresponds to a Ki of 5400 nM. In addition, the IC50 in test [2] came out at 20000 nM.
Turning to `CN(C)C(=O)CN1C(=O)/C(=C/C(=O)c2cccnc2)c2c(Cl)cccc21`, the IC50 in test [1] stood at 5500 nM; in test [2] it was 9200 nM.
In the same order, the values of `O=C1Nc2ccc(Cl)cc2/C1=C\C(=O)c1cccnc1` are 6000 nM and 1200 nM.
In the same order, the values of `CC(C)N1C(=O)/C(=C/C(=O)c2cccnc2)c2c(Cl)cccc21` are 1400 nM and 1500 nM.
For `O=C1Nc2cccc(Cl)c2/C1=C\C(=O)c1ccc(Cl)cc1`, the IC50 is 800 nM in test [1] and 90 nM in test [2]. For the same compound, the inhibition in test [3] came to 60%.
As for `O=C(/C=C1/C(=O)N(CCc2ccccc2)c2cccc(Cl)c21)c1cccnc1`, the IC50 in test [1] came out at 1500 nM; in test [2] it was 2900 nM.
Consider `CCOC(=O)CN1C(=O)/C(=C/C(=O)c2cccnc2)c2c(Cl)cccc21`, for which the half-inhibitory concentration (IC50) came to 1800 nM in test [1] and 2500 nM in test [2].
Take `O=C1C(=O)N(CN2C(=O)C(=O)c3ccccc32)c2ccccc21`: in test [1], the IC50 is 18000 nM and affinity was put at a Ki of 10000 nM.
